# Data taken from ChEMBL document CHEMBL2150881, “JD-5006 and JD-5037: peripherally restricted (PR) cannabinoid-1 receptor blockers related to SLV-319 (Ibipinabant) as metabolic disorder therapeutics devoid of CNS liabilities” (Bioorg Med Chem Lett, 2012).
# Columns and labels:
# [1] = target: T1, Cannabinoid receptor 1 (Homo sapiens, UniProt P21554); assay: Displacement of 3[H]ligand from recombinant human CB1 receptor
# How it was run: (§1)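 Radioligand displacement from human recombinant CB1 and CB2 protein by a [³H] ligand. Initial screen at two concentrations in duplicate, with values >100 nM estimated. Percent inhibition read at 100 nM. IC₅₀ taken from four-point concentration curves run in duplicate.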
# [2] = target: Cannabinoid receptor 2 (Homo sapiens, UniProt P34972); assay: Displacement of 3[H]ligand from recombinant human CB2 receptor; how it was run: as §1
# [3] = target: Cannabinoid receptor 1 (Mus musculus) (UniProt P47746); settings: Cerebellum, 30 mg/kg
# [4] = system: Mus musculus; assay: In vivo receptor occupancy at CB1 receptor in mouse hippocampus assessed as inhibition of [3H]SR141716A binding at 30 mg/kg, po for 3 days measured after 1 hr post last dose; assay type: functional
# How it was run: (§2)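 Chow-fed mice dosed orally once daily at 3 or 30 mg/kg for 3 consecutive days, killed 1 h after the last dose. [3H]SR141716A was given by lateral tail-vein injection 30 min before euthanasia. Hippocampus, cerebellum and brain stem (reference region) were scintillation-counted as DPM/mg. Binding potential = (receptor − reference)/reference. Occupancy (%) = 100 × (vehicle BP − drug BP)/vehicle BP. 5 animals per dose.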
# [5] = system: Mus musculus; assay: In vivo receptor occupancy at CB1 receptor in mouse cerebellum assessed as inhibition of [3H]SR141716A binding at 3 mg/kg, po for 3 days measured after 1 hr post last dose; assay type: functional; how it was run: as §2
# [6] = system: Mus musculus; assay: In vivo receptor occupancy at CB1 receptor in mouse hippocampus assessed as inhibition of [3H]SR141716A binding at 3 mg/kg, po for 3 days measured after 1 hr post last dose; assay type: functional; how it was run: as §2
# [7] = Plasma concentration in chow fed mouse at 100 mg/kg, po for 3 days measured after 1 hr post last dose; assay type: ADME, organism-based; parameters: dose 100 mg/kg, route oral
# How it was run: (§3)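 Chow-fed mice were dosed orally at 100 or 20 mg/kg for 3 consecutive days. Plasma and brain were taken 1 h after the last dose. Proteins were precipitated with 3× volume ice-cold acetonitrile containing internal standard, then centrifuged 15 min at 4 °C. Analysis by LC/MS/MS against calibrators in plasma or brain homogenate (1000 to 1.6 nM). Brain is given as ng/gm and also as % of plasma.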
# [8] = system: Brain; assay: Drug uptake in chow fed mouse brain assessed per gram of tissue at 100 mg/kg, po for 3 days measured 1 hr post last dose; assay type: ADME, organism-based; parameters: dose 100 mg/kg, route oral; settings: in vivo; how it was run: as §3
# [9] = target: T1, Cannabinoid receptor 1; assay: Displacement of 3[H]ligand from recombinant human CB1 receptor at 100 nM; how it was run: as §1
# [10] = Apparent permeability from basolateral to apical side in MDR expressing MDCK cells by LC-MS-MS analysis; assay type: ADME, cell-based, Canis lupus familiaris; settings: dog, MDCK-MDR1
# How it was run: (§4)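 Permeability measured across MDR-MDCK kidney cell monolayers, giving apparent permeability (Papp) in the apical-to-basolateral and basolateral-to-apical directions.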
# [11] = Apparent permeability from apical to basolateral side in MDR expressing MDCK cells by LC-MS-MS analysis; assay type: ADME, cell-based, Canis lupus familiaris; settings: dog, MDCK-MDR1; how it was run: as §4
# [12] = Efflux ratio of permeability from […] in MDR expressing MDCK cells; assay type: ADME, cell-based, Canis lupus familiaris; settings: dog, MDCK-MDR1
# T1 sequence (P21554 whole entry): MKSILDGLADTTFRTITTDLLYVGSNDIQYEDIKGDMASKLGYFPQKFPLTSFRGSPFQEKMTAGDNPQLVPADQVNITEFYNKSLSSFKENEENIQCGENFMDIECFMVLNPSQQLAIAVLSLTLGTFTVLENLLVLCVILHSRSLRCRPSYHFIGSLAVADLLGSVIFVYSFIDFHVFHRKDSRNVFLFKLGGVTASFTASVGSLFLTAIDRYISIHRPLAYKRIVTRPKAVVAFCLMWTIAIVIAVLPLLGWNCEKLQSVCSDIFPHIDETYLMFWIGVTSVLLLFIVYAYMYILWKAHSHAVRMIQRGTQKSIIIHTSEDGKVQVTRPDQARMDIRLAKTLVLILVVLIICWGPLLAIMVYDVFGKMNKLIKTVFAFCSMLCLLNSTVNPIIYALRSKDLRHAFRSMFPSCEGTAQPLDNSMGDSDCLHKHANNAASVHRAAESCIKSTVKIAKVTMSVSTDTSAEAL
# Cannabinoid receptor 2, sequence (P34972 whole entry): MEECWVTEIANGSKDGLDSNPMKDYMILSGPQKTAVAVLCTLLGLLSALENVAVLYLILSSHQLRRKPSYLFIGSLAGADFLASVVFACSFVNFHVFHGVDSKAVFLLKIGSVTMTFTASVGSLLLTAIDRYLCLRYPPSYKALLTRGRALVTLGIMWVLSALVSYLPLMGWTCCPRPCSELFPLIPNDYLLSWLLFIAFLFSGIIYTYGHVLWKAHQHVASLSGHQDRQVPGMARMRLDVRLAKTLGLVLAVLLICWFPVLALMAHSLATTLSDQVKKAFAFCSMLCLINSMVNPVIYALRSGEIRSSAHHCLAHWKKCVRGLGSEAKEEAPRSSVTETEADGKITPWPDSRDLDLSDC
# Cannabinoid receptor 1 (Mus musculus), sequence (P47746 whole entry): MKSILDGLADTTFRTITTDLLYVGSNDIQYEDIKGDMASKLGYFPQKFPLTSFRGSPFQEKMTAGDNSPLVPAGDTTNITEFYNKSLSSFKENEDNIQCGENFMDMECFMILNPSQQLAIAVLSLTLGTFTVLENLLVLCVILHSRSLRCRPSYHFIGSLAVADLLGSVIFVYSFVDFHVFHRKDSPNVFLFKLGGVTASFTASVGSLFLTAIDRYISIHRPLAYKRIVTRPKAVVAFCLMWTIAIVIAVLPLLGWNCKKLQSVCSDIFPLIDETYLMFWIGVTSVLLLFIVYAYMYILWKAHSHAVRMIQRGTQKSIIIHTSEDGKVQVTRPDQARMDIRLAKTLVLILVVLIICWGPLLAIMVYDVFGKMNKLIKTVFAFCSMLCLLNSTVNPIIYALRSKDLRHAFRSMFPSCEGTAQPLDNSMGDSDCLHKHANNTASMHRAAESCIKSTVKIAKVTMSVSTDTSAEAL
Structure (SMILES),IC50 [1] [nM],IC50 [2] [nM],also measured
CC(C)[C@H](N/C(=N\S(=O)(=O)c1ccc(Cl)cc1)N1CC(c2ccccc2)C(c2ccc(Cl)cc2)=N1)C(=O)NCC(N)=O (stereo not given in full),> 100,> 1000,
CC(C)[C@H](N/C(=N\S(=O)(=O)c1ccc(Cl)cc1)N1C[C@H](c2ccccc2)C(c2ccc(Cl)cc2)=N1)C(N)=O,0.5,> 1000,Occ [3]: 0%; Occ [4]: 0%; Occ [5]: 0%; Occ [6]: 10%
COc1ccc(S(=O)(=O)NC(=N[C@H](C(=O)NCC(N)=O)C(C)C)N2CC(c3ccccc3)C(c3ccc(Cl)cc3)=N2)cc1 (stereo not given in full),> 100,> 5000,
"NC(=O)CN=C(NS(=O)(=O)c1ccc(Cl)cc1)N1CC(c2ccccc2)C(c2ccc(Cl)cc2)=N1 (single isomer, unassigned; enantiomer 1)",32,> 5000,concentration at 1 h [7]: 16700 ng/mL; Occ [4]: 3%; Occ [5]: 0%; Drug uptake [8]: 685 ng/g; Occ [6]: 10%
NC(=O)C[C@H](N=C(NS(=O)(=O)c1ccc(Cl)cc1)N1CC(c2ccccc2)C(c2ccc(Cl)cc2)=N1)C(N)=O (stereo not given in full),> 100,> 5000,
CCOC(=O)[C@@H](O)CCN/C(=N\S(=O)(=O)c1ccc(Cl)cc1)N1CC(c2ccccc2)C(c2ccc(Cl)cc2)=N1 (stereo not given in full),,,inhibition [9]: 53%
"NC(=O)CN/C(=N\S(=O)(=O)c1ccc(Cl)cc1)N1CC(c2ccccc2)C(c2ccc(Cl)cc2)=N1 (single isomer, unassigned; enantiomer 1)",,,Occ [3]: 0%
"NC(=O)CN=C(NS(=O)(=O)c1ccc(Cl)cc1)N1CC(c2ccccc2)C(c2ccc(Cl)cc2)=N1 (single isomer, unassigned; enantiomer 2)",> 1000,> 1000,
CNC(=NS(=O)(=O)c1ccc(Cl)cc1)N1CC(c2ccccc2)C(c2ccc(Cl)cc2)=N1 (racemic) [RAC-IBIPINABANT],,,Papp B→A [10]: 10 ×10⁻⁶ cm/s; concentration at 1 h [7]: 5130 ng/mL; Papp A→B [11]: 9.45 ×10⁻⁶ cm/s; Drug uptake [8]: 2080 ng/g
C[C@H](N=C(NS(=O)(=O)c1ccc(Cl)cc1)N1CC(c2ccccc2)C(c2ccc(Cl)cc2)=N1)C(=O)O (stereo not given in full),> 1000,,
NC(=O)[C@H](Cc1ccccc1)N/C(=N\S(=O)(=O)c1ccc(Cl)cc1)N1CC(c2ccccc2)C(c2ccc(Cl)cc2)=N1 (stereo not given in full),,,inhibition [9]: 61%
COC(=O)CN/C(=N\S(=O)(=O)c1ccc(Cl)cc1)N1CC(c2ccccc2)C(c2ccc(Cl)cc2)=N1 (stereo not given),,,inhibition [9]: 88%
CN/C(=N\S(=O)(=O)c1ccc(C(=O)O)cc1)N1CC(c2ccccc2)C(c2ccc(Cl)cc2)=N1 (racemic),> 5000,,
COC(=O)[C@H](C)N/C(=N\S(=O)(=O)c1ccc(Cl)cc1)N1CC(c2ccccc2)C(c2ccc(Cl)cc2)=N1 (stereo not given in full),,,inhibition [9]: 96%

# Continued, in another order:
IC50 [1] [nM],IC50 [2] [nM],Structure (SMILES),also measured
8.5,> 1000,CC(C)(N/C(=N\S(=O)(=O)c1ccc(Cl)cc1)N1CC(c2ccccc2)C(c2ccc(Cl)cc2)=N1)C(N)=O (racemic),
100,> 5000,COc1ccc(S(=O)(=O)NC(=NCC(N)=O)N2CC(c3ccccc3)C(c3ccc(Cl)cc3)=N2)cc1 (stereo not given),
> 100,> 5000,C[C@H](O)[C@@H](N=C(NS(=O)(=O)c1ccc(Cl)cc1)N1CC(c2ccccc2)C(c2ccc(Cl)cc2)=N1)C(N)=O (stereo not given in full),
8,> 5000,C[C@H](N=C(NS(=O)(=O)c1ccc(Cl)cc1)N1CC(c2ccccc2)C(c2ccc(Cl)cc2)=N1)C(=O)N[C@@H](CO)C(N)=O (stereo not given in full),
66,> 5000,NC(=O)[C@@H](O)CCN/C(=N\S(=O)(=O)c1ccc(Cl)cc1)N1CC(c2ccccc2)C(c2ccc(Cl)cc2)=N1 (stereo not given in full),
20,> 1000,C[C@H](N/C(=N\S(=O)(=O)c1ccc(Cl)cc1)N1CC(c2ccccc2)C(c2ccc(Cl)cc2)=N1)C(N)=O (stereo not given in full),Papp B→A [10]: 9.25 ×10⁻⁶ cm/s; efflux ratio [12]: 3.8; Papp A→B [11]: 2.44 ×10⁻⁶ cm/s
300,,CCOC(=O)Nc1ccc(S(=O)(=O)NC(=NC)N2CC(c3ccccc3)C(c3ccc(Cl)cc3)=N2)cc1 (racemic),
,> 5000,NC(=O)[C@H](Cc1ccccc1)N=C(NS(=O)(=O)c1ccc(Cl)cc1)N1CC(c2ccccc2)C(c2ccc(Cl)cc2)=N1 (stereo not given in full),
7,> 5000,C[C@@H](O)[C@H](N/C(=N/S(=O)(=O)c1ccc(Cl)cc1)N1CC(c2ccccc2)C(c2ccc(Cl)cc2)=N1)C(N)=O (stereo not given in full),Papp B→A [10]: 18.6 ×10⁻⁶ cm/s; efflux ratio [12]: > 20; Papp A→B [11]: < 0.9 ×10⁻⁶ cm/s
2,> 1000,CC(C)[C@H](N/C(=N\S(=O)(=O)c1ccc(Cl)cc1)N1CC(c2ccccc2)C(c2ccc(Cl)cc2)=N1)C(N)=O (stereo not given in full),Papp B→A [10]: 16.6 ×10⁻⁶ cm/s; concentration at 1 h [7]: 3850 ng/mL; Papp A→B [11]: 1.08 ×10⁻⁶ cm/s; Drug uptake ([8]; BLD = below limit of detection): BLD
